Results published in ChEMBL document CHEMBL2440101, “Total syntheses and cytotoxicity of kealiiquinone, 2-deoxy-2-aminokealiiquinone and analogs” (Bioorg Med Chem Lett, 2013).

Test system: MCF7
Test: Cytotoxicity against human MCF7 cells after 96 hrs by MTT assay
Format: functional, cell-based
Settings: MCF7, 96 h
Outline: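 MCF7 breast cancer cells; MTT growth assay with cisplatin as positive control. IC50 taken from cytotoxicity (concentration-response) plots and reported with SEM.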

Row | SMILES | IC50 [µM]
1 | COc1ccc(-c2c3cc(O)c(OC)cc3cc3c2[nH]c(=N)n3C)cc1 [KEALIININE A] | 23.4
2 | COc1ccc(-c2c3cc(OC)c(OC)c(OC)c3cc3c2ncn3C)cc1 | 68.2
3 | COc1ccc(-c2c3ncn(C)c3cc3cc(OC)c(OC)c(OC)c23)cc1 | 99.8
4 | COc1ccc(-c2c3[nH]c(=O)n(C)c3cc3cc(OC)c(OC)c(OC)c23)cc1 | 29.9
5 | COC1=C(OC)C(=O)c2c(cc3c([nH]c(=O)n3C)c2-c2ccc(OC)cc2)C1=O | 91.9
6 | COc1ccc(-c2c3cc(O)c(OC)cc3cc3c2ncn3C)cc1 | > 100
7 | COc1ccc(-c2c3cc(OC)c(OC)c(OC)c3cc3c2nc(N)n3C)cc1 | 22.7
8 | COc1ccc(-c2c3cc(OC)c(OC)cc3cc3c2nc(N)n3C)cc1 | 28.8
9 | COc1ccc(-c2c3cc(OCc4ccccc4)c(OC)cc3cc3c2ncn3C)cc1 | 92
10 | COC1=C(OC)C(=O)c2c(cc3c(ncn3C)c2-c2ccc(OC)cc2)C1=O | 41.1
11 | COc1ccc(-c2c3nc(N)n(C)c3cc3cc(OC)c(OC)c(OC)c23)cc1 | > 100
12 | COC1=C(OC)C(=O)c2c(cc3c(nc(N)n3C)c2-c2ccc(OC)cc2)C1=O | 43.8
13 | COc1ccc(-c2c3cc(OC)c(OC)cc3cc3c2ncn3C)cc1 | 28
